Published values of several laboratories.
Lines come from different studies, so protocols differ.
SETD7: Histone-lysine N-methyltransferase SETD7 (SETD7, Homo sapiens, UniProt Q8WTS6)
SLC10A2: Ileal sodium/bile acid cotransporter (SLC10A2, Homo sapiens, UniProt Q12908)

Compound | target | assay | conditions | inhibition
CSCCC(NC=O)C(=O)NC(C)C(=O)O (stereo not drawn) | SETD7 | cell-free assay | 10 µM | 7%
CN1CC(Oc2cnc(C#N)cc2-c2ccn3nc(NC(=O)C4CC4)cc3c2)C1 | Serine/threonine-protein kinase 35 (STK35, Homo sapiens, UniProt Q8TDR2) | enzyme activity, inhibitor | 1 µM | 1%
CC(=O)N[C@H]1CSSC[C@@H](C(=O)N[C@H](Cc2c[nH]c3ccccc23)C(N)=O)NC(=O)[C@@H](Cc2ccccc2)NC(=O)[C@H](CCCNC(=N)N)NC1=O | Melanocortin receptor 5 (MC5R, Homo sapiens, UniProt P33032) | ligand displacement, radioligand | 10 µM, 40 min | 0%
CNC(=C[N+](=O)[O-])NCCSCc1ccc(CN(C)C)o1 | SLC10A2 | transporter uptake, inhibitor, radiometric | 1 mM | 30.2%
O=c1c(O)cccc2c([C@H]3Oc4cc(O)cc(O)c4C[C@H]3O)cc(O)c(O)c12 | SETD7 | cell-free assay | 10 µM | 16%
O=C(O)c1cc(=O)c2c(OCC(O)COc3cccc4oc(C(=O)O)cc(=O)c34)cccc2o1 | SLC10A2 | transporter uptake, inhibitor, radiometric | 1 mM | < 10%
O=c1c(O)cccc2cc(O)c(O)c(O)c12 | SETD7 | cell-free assay | 10 µM | 27%
C=C[C@H]1C[N@@]2CC[C@H]1C[C@H]2[C@H](O)c1ccnc2ccc(OC)cc12 | SLC10A2 | transporter uptake, inhibitor, radiometric | 1 mM | 59.9%
CCN(c1cc(C#CCN2CCOCC2)cc(C(=O)NCc2c(C)cc(C)[nH]c2=O)c1C)[C@H]1CC[C@H](N(C)CCOC)CC1 | Histone-lysine N-methyltransferase SETD2 (SETD2, Homo sapiens, UniProt Q9BYW2) | enzyme activity, inhibitor | 1 µM | 20%
